# Results collected from several papers.
# Compare with care: the assays were run in different laboratories.
# Target: NUAK family SNF1-like kinase 2 (NUAK2, Homo sapiens, UniProt Q9H093)
# One construct used (Q9H093 1-628): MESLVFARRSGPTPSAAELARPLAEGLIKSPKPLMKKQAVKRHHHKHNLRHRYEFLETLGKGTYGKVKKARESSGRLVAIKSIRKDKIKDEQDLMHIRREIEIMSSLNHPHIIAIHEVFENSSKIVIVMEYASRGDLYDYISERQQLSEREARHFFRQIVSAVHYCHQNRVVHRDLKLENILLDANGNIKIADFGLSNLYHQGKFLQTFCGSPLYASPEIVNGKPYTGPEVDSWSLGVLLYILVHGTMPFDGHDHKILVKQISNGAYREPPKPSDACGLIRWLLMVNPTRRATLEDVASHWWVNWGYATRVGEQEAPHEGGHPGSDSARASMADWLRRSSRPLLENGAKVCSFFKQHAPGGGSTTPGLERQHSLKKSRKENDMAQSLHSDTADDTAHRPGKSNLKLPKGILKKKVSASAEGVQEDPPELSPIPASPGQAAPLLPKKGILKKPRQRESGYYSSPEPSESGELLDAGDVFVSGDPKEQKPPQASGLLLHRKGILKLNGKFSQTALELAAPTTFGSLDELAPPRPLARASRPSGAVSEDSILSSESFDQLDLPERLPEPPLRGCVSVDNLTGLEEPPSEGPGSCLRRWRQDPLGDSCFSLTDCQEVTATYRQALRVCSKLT
SMILES,test,conditions,remaining binding
O=C(Nc1c[nH]nc1C(=O)NC1CCNCC1)c1cc(F)cc(F)c1,"binding, competition with immobilised ligand",1 µM,100%
N#Cc1ccccc1CSc1nnc2c(n1)[nH]c1ccccc12,"binding, competition with immobilised ligand",10 µM,93%
O=C(NCCCN1CCOCC1)c1ccc(Nc2nccc(-c3cc4ccccc4s3)n2)cc1,"binding, competition with immobilised ligand",1 µM,26%
O=C(N1CCS(=O)(=O)CC1)N1C[C@H](c2ccc(OC(F)(F)F)cc2)C[C@H](c2nc(C3CC3)no2)C1,"cell-free assay, competition with immobilised ligand",1 µM,100%
O=C(c1ccc(Nc2ncc(Cl)c(-c3cc4ccccc4s3)n2)cc1)N1CCC(N2CCCC2)CC1,"binding, competition with immobilised ligand",1 µM,0.8%
N[C@H]1CCN(c2nccc(-c3cnn4ncccc34)n2)C1,binding,1 µM,100%
Cc1cnc(Nc2ccc(C(=O)N3CCC(N4CCCC4)CC3)cc2)nc1-c1cc2ccccc2s1,"binding, competition with immobilised ligand",1 µM,1%
COc1cnc(Nc2cccc(S(N)(=O)=O)c2)nc1N1CCN(c2ccccc2)C(=O)C1,"binding, competition with immobilised ligand",1 µM,54%
CN(C)c1ncc(F)c(-c2cnn3ncccc23)n1,binding,1 µM,80%
C[C@@H]1CN(c2ccc3ncc(-c4ccc5[nH]nc(C6CC6)c5c4)n3n2)C[C@H](C)O1,"binding, competition with immobilised ligand",0.5 µM,58%
C[C@@H]1CCN(c2nccc(-c3cnn4ncccc34)n2)C1,binding,1 µM,74%
CS(=O)(=O)NCC[C@H](NC(=O)c1cncc2c1cnn2-c1ccc(F)cc1)c1ccnc(S(C)(=O)=O)c1,"cell-free assay, competition with immobilised ligand",1 µM,100%
F[C@@H]1CCN(c2nccc(-c3cnn4ncccc34)n2)C1,binding,1 µM,88%
CNCc1ccccc1-c1csc([C@H](C)Nc2nc(C)nc3cc(OC)c(OC)cc23)c1,"cell-free assay, competition with immobilised ligand",1 µM,100%
Nc1ncc2c(n1)-c1c([nH]c3ccc(C#CC4CC4)cc13)CCCC2,"binding, competition with immobilised ligand",1 µM,92%
FC(F)(F)Oc1cccc(-c2cnc3ccc(-c4ccncc4)nn23)c1,"binding, competition with immobilised ligand",5 µM,37%
O=C(O)[C@H]1[C@H](Cn2nnc3ccccc3c2=O)CC[C@@H]1C(=O)c1ccc(OCCC2CCOCC2)cc1,"cell-free assay, competition with immobilised ligand",1 µM,100%
CCN1CCN(Cc2ccc(C(=O)Nc3ccc(C)c(Oc4ccc5c(c4)CC(=O)N5)c3)cc2C(F)(F)F)CC1,"binding, competition with immobilised ligand",1 µM,100%
COc1cc(-c2cn(C3CCc4ccccc4N(CC(F)(F)F)C3=O)nn2)ccc1-n1ccc(C)n1 (stereo not shown),"cell-free assay, competition with immobilised ligand",1 µM,88%
c1cnn2ncc(-c3ccnc(N4CCC45COC5)n3)c2c1,binding,1 µM,64%
Cc1c(NC(=O)c2cc(C(N)=O)nc3cc(F)ccc23)c(C(F)(F)F)nn1Cc1ccc(C#N)cc1,"cell-free assay, competition with immobilised ligand",1 µM,83%
CC1CCCN1c1nccc(-c2cnn3ncccc23)n1 (stereo not shown),binding,1 µM,85%
